In PubChem BioAssay AID1885 (Broad Institute, 2009):
The campaign covered roughly 300,000 compounds. About 4,400 (1.5%) were called active.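 The calls were made as follows: active = mean inhibition across valid replicates above about 55% (limit read from the data); inconclusive = mean below that limit but half or more replicates reach it; inactive = mean below it, under half of replicates reach it.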 The list comes from a sample in which actives are over-represented; it also holds similar structures and randomly drawn compounds.

Test: inhibitors of intracellular T. cruzi growth, primary screen, luminescence, NIH3T3 host cells (AID 1885);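 also: signal also drops with host cell toxicity which is not excluded here; 0% = plate median of DMSO wells and 100% = zero luminescence signal; higher percent means less beta-gal luminescence so fewer parasites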
Settings: T. cruzi beta-gal in NIH3T3, luminescence, 90 h; active compounds read high; concentration not given here
In short: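 compound dosing = single 50 nL compound addition per well in DMSO | material = NIH/3T3 host cells with β-galactosidase reporter T. cruzi | input = 5,000 host fibroblasts per well | timing = ≥90 h infection period, 3 h prior cell attachment | read-out basis = percent inhibition of parasite-derived β-gal signal | detection = GalScreen β-gal luminescence, detergent lysis, 60 min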

Row | Compound | inhibition
1 | CCOC(=O)C1(CCOC)CCN(Cc2cc3ccccc3s2)CC1 | 6.96% (inactive)
2 | Cc1ccc(S(=O)(=O)N2CCC(C(=O)NCCC3=CCCCC3)CC2)cc1C | 8.76% (inactive)
3 | CCCCN(CCCC)CCCNC(=O)CN1C(=O)COc2ccc(S(=O)(=O)N3CCC(C)CC3)cc21 | 10.4% (inactive)
4 | CN(C)CCN(C(=O)CN1C(=O)c2ccccc2C1=O)c1nc2cc3c(cc2s1)OCCO3 | 66.3% (active)
5 | O=C1CSC(c2ccccc2)N1c1nc(-c2ccc(Cl)cc2Cl)cs1 (stereo not drawn) | 28.7% (inactive)
6 | CCc1noc(C)c1C(=O)Nc1nc(-c2ccccc2)cs1 | 6.55% (inactive)
7 | C=CS(=O)c1sc(Cl)c(N2CCOCC2)c1[N+](=O)[O-] (stereo not drawn) | 69.9% (active)
8 | CCCN(CCC)c1nc2c(C)cccn2c(=O)c1/C=C1/SC(=S)N(Cc2ccco2)C1=O | 68.2% (active)
9 | Nc1nc(Sc2ncccc2[N+](=O)[O-])n[nH]1 | -19.9% (inactive)
10 | COC(=O)C1=C(C)Nc2ncnn2C1c1ccco1 (stereo not drawn) | -1.94% (inactive)
11 | CCOc1ccc(S(=O)(=O)Nc2ccc(C(=O)NCCCN3CCCC3=O)cc2)cc1 | 3.32% (inactive)
12 | O=c1[nH]c(N2CCOCC2)nc2ccccc12 | -3.83% (inactive)
13 | COc1ccc(C)cc1Nc1n[n+](-c2ccccc2)c(-c2cccc(Cl)c2Cl)s1 | 61.2% (active)
14 | Cc1ccccc1Nc1nc(-c2cccnc2)cs1 | 20.2% (inactive)
15 | Cc1ccc(NC(=O)Nc2cccc(C(F)(F)F)c2)nc1 | 11.1% (inactive)
16 | CCN(CC(=O)Nc1c(F)cccc1F)C(=O)c1ccc(-c2ccccc2)cc1 | -22.3% (inactive)
17 | CC12CCC(=O)N1C(C(=O)Nc1ccc(F)c(F)c1F)CS2 (stereo not drawn) | -7.75% (inactive)
18 | Cc1ccc(OCCC(=O)OCC(=O)N2c3ccccc3NC(=O)C2(C)C)cc1 | -1.24% (inactive)
19 | Cc1ccccc1OCC(=O)NNC(=O)c1ccc(-n2cncn2)c([N+](=O)[O-])c1 | 14.2% (inactive)
20 | Cc1[nH]nc(-c2ccc(OCc3cnn(-c4ccccc4)c3)cc2O)c1Oc1ccc(Cl)cc1 | 57.6% (active)
21 | O=C(NCCC1CCCCN1S(=O)(=O)c1ccccc1)C(=O)NCC1CCCO1 (stereo not drawn) | -5.32% (inactive)
22 | Cc1cccc(NC(=O)c2cc([N+](=O)[O-])ccc2N2CCN(C)CC2)c1 | 2.53% (inactive)

Row | Compound | inhibition
23 | c1ccc2c(NC3C4CC5CC(C4)CC3C5)nc(N3CCOCC3)nc2c1 (stereo not drawn) | 54.9% (active)
24 | Cc1cccc(/C=N/NC(=O)CNc2cccc3ccccc23)n1 | -0.344% (inactive)
25 | COc1ccc2ccccc2c1/C=N/NC(=O)c1cc(C)[nH]n1 | -14.2% (inactive)
26 | CN(N)c1nc(N2CCCC2)nc(N2CCCC2)n1 | -9.95% (inactive)
27 | COc1ccccc1NS(=O)(=O)c1ccc(C(=O)N2CCN(c3ccccc3O)CC2)cc1 | 0.881% (inactive)
28 | CC1(C)CC(N2CCN(C(c3ccccc3)c3ccccc3)CC2)=CC(=[N+]2CCCCC2)C1 | 63.6% (active)
29 | O=C(CN1CCN(C/C=C/c2ccccc2)CC1)Nc1ccc(F)cc1F | 32.3% (inactive)
30 | CCOc1ncccc1C(=O)NNC(=O)c1cccc(S(=O)(=O)Nc2ccccc2OC)c1 | 0.733% (inactive)
31 | CNC(=O)C(=O)N/N=C/c1ccccn1 | -8.15% (inactive)
32 | O=C(/C=C/c1ccc(Cl)c([N+](=O)[O-])c1)c1ccc(O)cc1 | -0.939% (inactive)
33 | O=C(NCCC1CCCCN1S(=O)(=O)c1ccc(F)cc1)C(=O)NC1CC1 (stereo not drawn) | -6.12% (inactive)
34 | CCOC(=O)c1sc(=S)n2c1[nH]c(=O)c1ccc(C(=O)OC)cc12 | 4.87% (inactive)
35 | Oc1ccc(/C=N/Nc2nc(-c3ccccc3F)nc3ccccc23)c(O)c1 | -4.73% (inactive)
36 | CCCCCCCCCCOC(=O)Cn1c(COc2ccc(C)cc2)[n+](C)c2ccccc21 | 46.2% (inactive)
37 | Cc1cc(C)nc(N/N=C/c2ccc([N+](=O)[O-])o2)n1 | 26.9% (inactive)
38 | O=C(COc1ccc(Cl)cc1)NCCS(=O)(=O)N1CCN(c2ccc(F)cc2)CC1 | 11.2% (inactive)
39 | CCc1ccc2nc(N(CCCN(C)C)C(=O)c3ccc4c(c3)OCCO4)sc2c1 | 55.2% (active)
40 | N#CCCN(C(=O)COC(=O)c1ccc(S(=O)(=O)N2CCCCCC2)cc1)c1ccccc1 | -2.09% (inactive)
41 | CN1CCN(c2ccc(S(=O)(=O)Nc3ccccc3)cc2[N+](=O)[O-])CC1 | 18.5% (inactive)
42 | NNC(=O)CSc1nnc(-c2ccccc2)n1-c1ccccc1 | -6.88% (inactive)
43 | COc1ccc(N(CC(=O)Nc2cccc3ccccc23)S(C)(=O)=O)c(OC)c1 | -7.06% (inactive)
44 | O=C(O)c1ccccc1NC(=O)c1ccccc1-c1ccccc1C(=O)O | -1.15% (inactive)

Row | Compound | inhibition
45 | Cc1nnc(N/N=C/c2ccccn2)[nH]c1=O | 60.9% (active)
46 | CCCc1cc(=O)[nH]c(SCC(=O)c2c(N)n(CC(C)C)c(=O)n(C)c2=O)n1 | -8.24% (inactive)
47 | COc1ccc(Cc2nnc(SCC(=O)Nc3ccc(C)c(Cl)c3)[nH]c2=O)cc1 | 23.1% (inactive)
48 | CCCc1nc2c(c(=O)c3ccccc3n2C)c(=O)n1-c1cc(C)cc(C)c1 | 34.2% (inactive)
49 | CC1(C)CC(=O)C=C(N2CCCC2)C1 | 1.27% (inactive)
50 | OCC1(Cc2ccccc2)CCN(Cc2cc3ccccc3o2)CC1 | 16.6% (inactive)
51 | CN1CCN(c2ccc(S(=O)(=O)N3CCOCC3)cc2NC(=O)CCc2ccccc2)CC1 | 54.9% (active)
52 | Cc1oc(C)c(C(=O)NCCCC(=O)O)c1C(=O)NCCCC(=O)O | -21.2% (inactive)
53 | CCNC(=O)COc1cc(C)c(Br)c(C)c1 | 8.23% (inactive)
54 | O=C(NCCc1csc(-c2ccccc2)n1)c1ccccc1F | 66.1% (active)
55 | CC(=O)c1ccc(S(=O)(=O)NCc2nnnn2-c2ccccc2)cc1 | -4.22% (inactive)
56 | CC(Sc1nnc(-c2ccccc2F)n1C1CC1)C(N)=O (stereo not drawn) | -10.8% (inactive)
57 | CCCC1(C(=O)OCC)NC(c2ccc(N(C)C)cc2)C2C(=O)N(c3ccc4c(c3)OCCO4)C(=O)C21 (stereo not drawn) | -15% (inactive)
58 | Fc1ccccc1COc1ccccc1CNCc1ccncc1 | 65.1% (active)
59 | COC(=O)C1(C)NC(c2ccc(F)cc2)C2C(=O)N(c3ccccc3)C(=O)C21 (stereo not drawn) | -17.7% (inactive)
60 | O=C(NCc1ccncc1)c1ccc(NS(=O)(=O)c2cccc([N+](=O)[O-])c2)cc1 | -11.6% (inactive)
61 | COCCCNC(=S)N(CCN(C)C)Cc1cc2cc3c(cc2[nH]c1=O)OCCO3 | -7.66% (inactive)
62 | CCC(C)(C)n1nnnc1C(c1ccccc1OC)N1CCSCC1 (stereo not drawn) | -14.5% (inactive)
63 | O=C(Nc1ccccc1Cl)N1CCN(c2ccc3nncn3n2)CC1 | -2.95% (inactive)
64 | COc1cccc(-c2nc(CS(=O)(=O)CC(=O)NCCc3ccc(OC)c(OC)c3)c(C)o2)c1 | 21.5% (inactive)
65 | CCc1noc(C)c1C(=O)Oc1ccc(N(C)S(=O)(=O)c2ccc(C)c(C)c2)cc1 | 31% (inactive)
66 | Cc1ncn(C23CC4CC(CC(O)(C4)C2)C3)n1 | 5.6% (inactive)

Row | Compound | inhibition
67 | COc1ccc(C(=NN)c2ccc(OC)cc2)cc1 | -17.9% (inactive)
68 | O=C(/C(=C/c1cccc(Cl)c1)c1nc2ccccc2[nH]1)c1ccccc1 | 68.4% (active)
69 | O=C(COC(=O)c1c2c(nc3ccccc13)CCCC2)c1ccc(Br)s1 | -9.74% (inactive)
70 | COc1ccc(CN2CCCC(CNC(=O)c3ccc(F)cc3)C2)cc1OC (stereo not drawn) | 45.9% (inactive)
71 | COc1ccc(CCNC(=O)CS(=O)(=O)Cc2nc(-c3ccc(C)cc3)oc2C)cc1OC | 5.37% (inactive)
72 | COc1ccc(C2=NN(C(C)=O)C(c3ccccc3)C2)cc1 (stereo not drawn) | -1.39% (inactive)
73 | CC(C)Cc1nc(N2CCOCC2)c(C#N)c2c1CCC2 | 9.81% (inactive)
74 | O=C(O)C1C2C=CC(C2)C1C(=O)NCc1ccccc1 (stereo not drawn) | -11.6% (inactive)
75 | COc1ccc2c(CC(=O)OCC(=O)Nc3ccccc3[N+](=O)[O-])coc2c1 | 16.9% (inactive)
76 | CC(=O)c1nc2ccccc2n1Cc1ccccc1 | 8% (inactive)
77 | C/[N+]([O-])=C\c1ccc([N+](=O)[O-])o1 | 67% (active)
78 | c1ccc(COc2ccccc2CNCc2cccnc2)cc1 | 69.7% (active)
79 | Cc1ccc2nc(N(CCN(C)C)C(=O)C3=COCCO3)sc2c1 | 53% (inactive)
80 | CC(=O)N(CCCN(C)C)c1nc2ccc(C)cc2s1 | 57.7% (active)
81 | O=C(NCCS(=O)(=O)N1CCN(c2ccc(F)cc2)CC1)c1ccc2c(c1)OCO2 | -12.2% (inactive)
82 | O=C(NCCC1=CCCCC1)c1ccc(Cl)c([N+](=O)[O-])c1 | -28% (inactive)
83 | Cc1ccc(S(=O)(=O)NCCC(=O)NNC(=O)C2COc3ccccc3O2)cc1 (stereo not drawn) | 1.4% (inactive)
84 | CC(C)c1csc(CN2CCC(CO)(Cc3ccccc3)CC2)n1 | 67.1% (active)
85 | CN(c1ccccc1)S(=O)(=O)c1cccc(C(=O)NNC(=O)c2ccncc2)c1 | 5.43% (inactive)
86 | CCn1c(/C=C/c2ccc([N+](=O)[O-])o2)nc2ccccc2c1=O | 85.9% (active)
87 | COC(=O)c1c(C)cc(O)c(C)c1O | -2.6% (inactive)
88 | CCCCCCc1cc2cc(-c3nnc(-c4ccccc4)o3)c(=O)oc2cc1O | 0.529% (inactive)
